This note sets out measurements from ChEMBL document CHEMBL3997810, “A Novel Potent Anticancer Compound Optimized from a Natural Oridonin Scaffold Induces Apoptosis and Cell Cycle Arrest through the Mitochondrial Pathway” (J Med Chem, 2017).

For data set [1], the system named is MCF7. Put plainly: Antiproliferative activity against human MCF7 cells after 72 hrs by MTT assay. It counts as functional, cell-based. The conditions noted are these: MCF7, 72 h. The essentials:
(§1)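 MGC-803 and MCF-7 cells grown in DMEM (MCF-7 with 1× NEAA); Bel-7402 and K562 grown in RPMI 1640; all media with 10% FBS. Cells seeded at 3500/well, pre-incubated 24 h, then exposed to compounds in fresh medium (DMSO ≤0.25%) for 72 h at 37 °C. MTT read-out at 570 nm. Quadruplicate wells, repeated three times; means ± SD (n = 3).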
In general terms: Formazan colour is commonly taken as a measure of viable cells.

The test system of data set [2] is MCF7. Put plainly: Antitumor activity against human MCF7 cells xenografted in Balb/c nude mouse assessed as tumor growth inhibition at 20 mg/kg/day, iv for 4 weeks relative to control. The class given is functional. Conditions: 672 h, read-out: TGI. In outline:
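Six-week-old male BALB/c nude mice received 1 × 10^6 MCF-7 cells subcutaneously in the right flank. After 7 d of tumor growth, mice were randomized into groups of six. Dosing was 20 mg/kg iv once daily for 28 days in 10% DMF/2% poloxamer/88% saline. Tumor volume (L × W²/2) and body weight were recorded every 2 days. Inhibition = (1 − mean treated/control tumor weight) × 100%.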

In data set [3] the test system is MCF7. The data set is described as follows: Induction of ROS generation in human MCF7 cells at 1 uM after 36 hrs in presence of ROS scavenger NAC by DCF-DA staining based flow cytometry. The class given is functional, cell-based. In outline:
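MCF-7 cells exposed to 0–1 μM compound for 36 h, with DMSO as control; one arm pre-incubated with 2.5 mM NAC. Cells then loaded with DCF-DA at 37 °C for 15 min, harvested and resuspended in PBS. Fraction of DCF-positive cells measured by flow cytometry at Ex 480/Em 525 nm.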
For orientation: In flow cytometry, cells or beads pass a laser one at a time.

In data set [4] the test system is MCF7. Put plainly: Induction of mitochondrial membrane potential depolarization in human MCF7 cells assessed as ratio of red fluorescence to green fluorescence at 1 uM after 36 hrs by JC1 staining based fluorescence microscopic method (reference value: 1.433). It counts as functional. The essentials:
(§2)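 MCF-7 cells were treated with 0, 0.25, 0.5 or 1 μM for 36 h and loaded with 10 μg/mL JC-1 for 30 min at 37 °C, then washed in PBS. Monomers were read at ex 490/em 535 nm and aggregates at ex 525/em 600 nm, by plate reader or fluorescence microscopy. The red/green ratio came from 10,000 cells per group, in triplicate, mean ± SD.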

The test system of data set [5] is MCF7. Put plainly: Induction of apoptosis in human MCF7 cells assessed as live cells at 0.125 uM after 24 hrs by Annexin-V FITC/propidium iodide staining based flow cytometry (reference value: 97%). The class given is functional.
Data set [6] deals with Bel-7402. Put plainly: Cell cycle arrest in human Bel7402 cells assessed as accumulation at G2/M phase at 4 uM after 48 hrs by propidium iodide staining based flow cytometry (reference value: 56.61%). The class given is functional.
Data set [7] deals with MCF7. Put plainly: Induction of mitochondrial membrane potential depolarization in human MCF7 cells after 36 hrs by JC1 staining based fluorescence microscopic method. It counts as functional, cell-based. In outline: as §2
For data set [8], the system named is MCF7. Put plainly: Induction of apoptosis in human MCF7 cells assessed as chromatin condensation at 0.125 to 1 uM after 36 hrs by Hoechst 33342 staining based fluorescence microscopic method. The class given is functional, cell-based.
The subject of data set [9] is MCF7. Put plainly: Induction of apoptosis in human MCF7 cells assessed as early apoptotic cells at 0.5 uM after 24 hrs by Annexin-V FITC/propidium iodide staining based flow cytometry (reference value: 2.65%). The class given is functional.
The test system of data set [10] is MCF7. Put plainly: Induction of apoptosis in human MCF7 cells assessed as necrotic cells at 0.25 uM after 24 hrs by Annexin-V FITC/propidium iodide staining based flow cytometry (reference value: 0.102%). The class given is functional.
Data set [11] concerns MCF7. Put plainly: Induction of apoptosis in human MCF7 cells assessed as decrease in Bcl2 protein expression at 0.5 to 1 uM after 48 hrs by Western blot method. It counts as functional, cell-based. In outline:
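MCF-7 cells exposed to 0–1 μM compound for 48 h, then lysed on ice. Lysate (20 μg protein) run on 8–12% SDS-PAGE and transferred to PVDF. Probed overnight at 4 °C with primary antibodies, then fluorescent secondaries. Band densities normalized to β-actin. Mean ± SD of three independent experiments.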
For orientation: Immunoblotting shows a protein as a band on a membrane.

In data set [12] the test system is MCF7. Put plainly: Induction of apoptosis in human MCF7 cells assessed as increase in Bax protein expression at 0.5 to 1 uM after 48 hrs by Western blot method. The class given is functional, cell-based. In outline:
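MCF-7 cells were treated at 0, 0.125, 0.25, 0.5 or 1 μM for 48 h, washed in ice-cold PBS and lysed on ice for 20 min. Lysates were spun at 13,000 g, 4 °C. 20 μg protein was run on SDS-PAGE and blotted to PVDF, probed overnight at 4 °C with primary antibodies, then with fluorescent secondary antibodies. Band density was expressed relative to β-actin; three independent experiments.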

Data set [13] has as its system MCF7. Put plainly: Induction of apoptosis in human MCF7 cells assessed as live cells at 0.5 uM after 24 hrs by Annexin-V FITC/propidium iodide staining based flow cytometry (reference value: 97%). It counts as functional.
Data set [14] concerns MCF7. The data set is described as follows: Induction of apoptosis in human MCF7 cells assessed as live cells at 0.25 uM after 24 hrs by Annexin-V FITC/propidium iodide staining based flow cytometry (reference value: 97%). It counts as functional.
The test system of data set [15] is MCF7. Put plainly: Cytotoxicity against human MCF7 cells at 10 to 50 uM after 24 hrs by LDH assay. The class given is functional, cell-based. The essentials: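 Membrane integrity assay on MCF-7 and Bel-7402 cells seeded at ~5 × 10^3 per well for 24 h, then given compounds at 10, 20 or 50 μM. Culture medium collected and assayed with CytoTox-ONE LDH reagent for 10 min, followed by stop solution. Fluorescence read at Ex 560/Em 590 nm. Expressed as percentage of unstimulated cells.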

The test system of data set [16] is Bel-7402. Put plainly: Cell cycle arrest in human Bel7402 cells assessed as accumulation at S phase at 0.5 uM after 48 hrs by propidium iodide staining based flow cytometry (reference value: 8.78%). It counts as functional.
For a further data set, the system named is H22. Put plainly: Antitumor activity against […] cells xenografted in ICR mouse assessed as tumor growth inhibition at 20 mg/kg/day, iv for 3 weeks. The class given is functional, organism-based. The essentials:
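Male ICR mice (5 weeks old) inoculated subcutaneously in the right flank with 1 × 10^6 H22 cells. After 7 d, randomized into groups of eight or six. Dosed iv 20 mg/kg daily in 10% DMF/2% poloxamer/88% saline. Cyclophosphamide 20 mg/kg iv as positive control; saline as negative control. Body weight and tumour volume (L × W²/2) every 2 days; inhibition calculated from final tumour weights.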

Data set [17] deals with MCF7. Put plainly: Induction of apoptosis in human MCF7 cells assessed as late apoptotic cells at 0.5 uM after 24 hrs by Annexin-V FITC/propidium iodide staining based flow cytometry (reference value: 0.255%). The class given is functional.
The next data set has as its system Mus musculus. The data set is described as follows: Toxicity in ICR mouse xenografted with […] cells assessed as changes in body weight at 20 mg/kg/day, iv for 3 weeks measured once in 2 days during compound dosing. It counts as organism-based. Conditions: in vivo. The essentials: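 Mice received 1 × 10^6 tumor cells subcutaneously in the right flank: MCF-7 in male BALB/c nude mice aged six weeks, H22 in male ICR mice aged five weeks. After 7 d they were randomized (six or eight per group). Dosing was 20 mg/kg iv daily in 10% DMF/2% poloxamer/88% saline for 21 or 28 days; saline control. Body weight was recorded every 2 days.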

Data set [18] has as its system Bel-7402. Put plainly: Antiproliferative activity against human Bel7402 cells after 72 hrs by MTT assay. The conditions noted are these: Bel-7402, 72 h. It counts as functional, cell-based. The essentials: as §1

pIC50: −log10 of the molar value. The source made the active and inactive calls. No cut-off for these calls is given here.

As to `C=C1C(=O)[C@]23[C@H](OC(=O)/C=C/c4ccccc4)[C@H]1CC[C@H]2[C@]12C=CCC(C)(C)[C@H]1[C@H](O)[C@]3(O)OC2`, the pIC50 in the data set with MCF7 [1] is 7.10; with Bel-7402 [18], 5.99. Besides, in the data set on MCF7 [2], the inhibition in vivo at 20 mg/kg/day came to 69.8%. The outcome in the data set on MCF7 [3] and with MCF7 [15] was inactive. Besides, the Ratio with MCF7 [4] turned out to be 0.385. Also, the Activity with MCF7 [5] is 84.9%; with Bel-7402 [6] it was 63.11%; with MCF7 [7], “Dose-dependent effect”; in the data set with MCF7 [9], 13.3%; in the data set on MCF7 [10], 2.39%; in the data set with MCF7 [13] it was 54.3%. The Activity was 69.7% in the data set with MCF7 [14], 7.61% in the data set with Bel-7402 [16], 30.2% with MCF7 [17] and “Non-Toxic” in the data set with Mus musculus. Moreover, the outcome in the data set with MCF7 [8], in the data set with MCF7 [11] and with MCF7 [12] was Active. In the data set on H22, the TGI result is “Active”.

The term pIC50 denotes the IC50 on a negative log10 scale, so that one unit is a factor of ten. The low end stands for a high IC50, the high end for a low IC50.
